The target in series [1] is T1, 3-ketoacyl-CoA synthase 20 (Arabidopsis thaliana) (UniProt Q9FG87).
T1 sequence (whole entry): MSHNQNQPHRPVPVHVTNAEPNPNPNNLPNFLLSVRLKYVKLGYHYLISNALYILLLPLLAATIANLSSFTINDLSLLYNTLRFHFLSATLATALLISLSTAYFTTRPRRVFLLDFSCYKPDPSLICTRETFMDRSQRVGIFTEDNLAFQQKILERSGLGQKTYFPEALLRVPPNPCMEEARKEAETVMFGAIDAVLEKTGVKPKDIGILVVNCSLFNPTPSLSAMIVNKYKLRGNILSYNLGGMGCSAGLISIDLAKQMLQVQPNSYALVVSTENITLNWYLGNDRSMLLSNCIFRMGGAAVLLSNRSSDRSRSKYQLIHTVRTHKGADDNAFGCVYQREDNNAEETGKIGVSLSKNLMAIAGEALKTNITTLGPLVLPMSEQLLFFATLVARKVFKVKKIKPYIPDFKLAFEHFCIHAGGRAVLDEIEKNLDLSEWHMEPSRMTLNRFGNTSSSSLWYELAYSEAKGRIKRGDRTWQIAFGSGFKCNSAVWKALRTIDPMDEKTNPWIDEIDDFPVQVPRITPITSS
In words: Inhibition of Arbidopsis thaliana C-terminal His-tagged At5g43760 expressed in Saccharomyces cerevisiae INVSc1 at 100 uM after 18 to 20 hr by GC/MS analysis. In a few lines: (§1)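 pYES2 galactose-inducible constructs in INVSc1, grown at 28°C in uracil-dropout minimal medium with 2% glucose. Log-phase cells were induced in 1% raffinose/2% galactose with herbicide at final 100 μM, in 50-ml culture for 18–20 h, then freeze-dried. FAMEs were made in 1 M methanolic HCl/5% dimethoxypropane at 80°C for 1 h under N2 and run on GC/MS. VLCFA profile was compared with herbicide-free elongase-expressing cells.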

Series [2] has as its target T2, 3-ketoacyl-CoA synthase 18 (Arabidopsis thaliana) (UniProt Q38860).
T2 sequence (whole entry): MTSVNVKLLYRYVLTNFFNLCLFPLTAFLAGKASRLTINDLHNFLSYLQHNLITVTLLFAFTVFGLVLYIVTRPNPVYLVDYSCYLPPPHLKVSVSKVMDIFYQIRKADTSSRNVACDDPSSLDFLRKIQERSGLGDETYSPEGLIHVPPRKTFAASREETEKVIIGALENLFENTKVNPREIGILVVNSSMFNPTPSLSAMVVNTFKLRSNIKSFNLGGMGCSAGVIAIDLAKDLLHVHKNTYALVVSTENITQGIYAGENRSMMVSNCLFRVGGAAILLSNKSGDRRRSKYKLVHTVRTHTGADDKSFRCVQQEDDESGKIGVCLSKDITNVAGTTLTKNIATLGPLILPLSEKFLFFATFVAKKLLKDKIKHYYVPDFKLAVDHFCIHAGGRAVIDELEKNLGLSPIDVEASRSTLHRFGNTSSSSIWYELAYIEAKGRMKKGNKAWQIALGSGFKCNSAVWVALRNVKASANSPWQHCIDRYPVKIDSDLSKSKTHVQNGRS
Nature of the series: Inhibition of Arbidopsis thaliana C-terminal His-tagged FAE1 expressed in Saccharomyces cerevisiae INVSc1 at 100 uM after 18 to 20 hr by GC/MS analysis. In a few lines:
as §1

In series [3] the target is T3, 3-ketoacyl-CoA synthase 2 (Arabidopsis thaliana) (UniProt Q5XEP9).
T3 sequence (whole entry): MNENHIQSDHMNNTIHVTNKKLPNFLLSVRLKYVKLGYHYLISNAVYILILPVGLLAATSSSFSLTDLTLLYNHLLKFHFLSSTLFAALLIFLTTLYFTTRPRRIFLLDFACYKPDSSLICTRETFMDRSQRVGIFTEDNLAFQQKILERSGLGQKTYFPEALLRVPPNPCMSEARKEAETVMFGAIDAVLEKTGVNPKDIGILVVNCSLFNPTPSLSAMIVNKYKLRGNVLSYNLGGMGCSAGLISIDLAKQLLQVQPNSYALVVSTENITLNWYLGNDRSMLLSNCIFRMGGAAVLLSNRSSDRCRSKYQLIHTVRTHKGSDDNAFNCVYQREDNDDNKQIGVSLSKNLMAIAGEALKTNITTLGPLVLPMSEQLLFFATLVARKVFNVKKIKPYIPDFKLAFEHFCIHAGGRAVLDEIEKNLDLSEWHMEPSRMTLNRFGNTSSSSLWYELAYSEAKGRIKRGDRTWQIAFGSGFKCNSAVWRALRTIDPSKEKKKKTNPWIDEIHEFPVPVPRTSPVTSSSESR
Nature of the series: Inhibition of Arbidopsis thaliana C-terminal His-tagged At1g04220 expressed in Saccharomyces cerevisiae INVSc1 at 100 uM after 18 to 20 hr by GC/MS analysis. In a few lines: as §1

The next series relates to Saccharomyces cerevisiae. Nature of the series: Growth inhibition of Saccharomyces cerevisiae INVSc1 at 100 uM after 18 to 20 hr. The format is organism-based. The note with it: in vivo. The gist of the method:
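Yeast strains expressing the active elongases were induced in raffinose/galactose medium with herbicide at 100 μM for the 18–20 h incubation. Growth was followed by optical density and compared with cultures lacking inhibitor.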

Another series relates to Arabidopsis thaliana. In words: Herbicidal activity against Arabidopsis thaliana assessed as apperance of fiddle head phenotype. The format is functional, organism-based.
For series [4], the target named is T4, 3-ketoacyl-CoA synthase 1 (Arabidopsis thaliana) (UniProt Q9MAM3).
T4 sequence (whole entry): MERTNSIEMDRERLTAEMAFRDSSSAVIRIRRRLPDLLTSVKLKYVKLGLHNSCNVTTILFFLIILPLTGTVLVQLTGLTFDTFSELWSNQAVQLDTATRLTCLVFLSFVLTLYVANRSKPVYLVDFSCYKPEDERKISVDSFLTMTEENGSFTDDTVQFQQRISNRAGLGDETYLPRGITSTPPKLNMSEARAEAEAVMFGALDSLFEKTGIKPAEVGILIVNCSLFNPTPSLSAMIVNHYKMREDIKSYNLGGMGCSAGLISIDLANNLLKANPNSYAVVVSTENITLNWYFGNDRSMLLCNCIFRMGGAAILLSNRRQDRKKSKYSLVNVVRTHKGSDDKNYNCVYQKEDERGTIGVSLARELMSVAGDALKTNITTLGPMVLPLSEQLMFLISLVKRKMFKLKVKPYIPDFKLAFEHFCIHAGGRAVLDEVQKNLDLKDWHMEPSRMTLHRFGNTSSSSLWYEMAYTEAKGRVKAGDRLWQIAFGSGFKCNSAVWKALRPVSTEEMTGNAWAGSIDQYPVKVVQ
In words: Inhibition of Arbidopsis thaliana C-terminal His-tagged KCS1 expressed in Saccharomyces cerevisiae INVSc1 at 100 uM after 18 to 20 hr by GC/MS analysis. In a few lines:
as §1

In series [5] the target is T5, 3-ketoacyl-CoA synthase 17 (Arabidopsis thaliana) (UniProt O65677).
T5 sequence (whole entry): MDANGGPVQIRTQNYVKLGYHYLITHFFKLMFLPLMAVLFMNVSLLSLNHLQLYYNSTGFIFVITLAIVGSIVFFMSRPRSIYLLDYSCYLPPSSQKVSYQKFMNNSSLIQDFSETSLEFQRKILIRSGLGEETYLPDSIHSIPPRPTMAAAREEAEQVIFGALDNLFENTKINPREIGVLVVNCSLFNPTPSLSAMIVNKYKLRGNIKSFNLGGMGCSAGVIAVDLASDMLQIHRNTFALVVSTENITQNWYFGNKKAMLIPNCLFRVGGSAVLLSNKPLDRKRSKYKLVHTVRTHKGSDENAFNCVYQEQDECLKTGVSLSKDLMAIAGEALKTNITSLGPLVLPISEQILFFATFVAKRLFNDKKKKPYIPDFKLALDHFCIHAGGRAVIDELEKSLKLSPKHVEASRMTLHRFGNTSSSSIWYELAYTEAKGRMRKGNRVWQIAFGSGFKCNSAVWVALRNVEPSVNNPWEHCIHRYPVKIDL
Nature of the series: Inhibition of Arbidopsis thaliana C-terminal His-tagged KCS2 expressed in Saccharomyces cerevisiae INVSc1 at 100 uM after 18 to 20 hr by GC/MS analysis. The gist of the method:
as §1

The target of series [6] is T6, 3-ketoacyl-CoA synthase 5 (Arabidopsis thaliana) (UniProt Q9C6L5).
T6 sequence (whole entry): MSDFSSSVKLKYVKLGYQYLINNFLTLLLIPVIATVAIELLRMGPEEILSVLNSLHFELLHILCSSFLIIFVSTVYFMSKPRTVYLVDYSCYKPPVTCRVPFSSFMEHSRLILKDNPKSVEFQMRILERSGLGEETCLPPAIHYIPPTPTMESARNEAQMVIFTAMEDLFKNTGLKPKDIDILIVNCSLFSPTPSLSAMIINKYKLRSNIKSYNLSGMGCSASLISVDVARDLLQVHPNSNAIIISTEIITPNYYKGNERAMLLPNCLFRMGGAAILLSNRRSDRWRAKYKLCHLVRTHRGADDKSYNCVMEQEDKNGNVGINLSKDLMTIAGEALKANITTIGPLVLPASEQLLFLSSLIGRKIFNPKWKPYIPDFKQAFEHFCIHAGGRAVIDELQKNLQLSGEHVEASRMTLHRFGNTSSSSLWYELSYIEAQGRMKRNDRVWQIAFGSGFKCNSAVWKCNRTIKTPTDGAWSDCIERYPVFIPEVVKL
In words: Inhibition of Arbidopsis thaliana C-terminal His-tagged CER60 expressed in Saccharomyces cerevisiae INVSc1 at 100 uM after 18 to 20 hr by GC/MS analysis. In a few lines:
as §1

Active and inactive are the calls of the source. No cut-off for these calls is given here.

As for `CCc1cccc(CC)c1N(COC)C(=O)CCl` [ALACHLOR], the inhibition entry in series [1], in series [4], in series [5] and in series [6] was “Active” each time. Further, the inhibition result in series [2] and in series [3] was “inactive” in each case. For the same compound, the Activity result in the series on Saccharomyces cerevisiae is recorded as “Non-toxic”. For the same compound, the outcome with Arabidopsis thaliana was inactive.
Regarding `CCN(CC)C(=O)C(C)Oc1cccc2ccccc12` (configuration not stated) [NAPROPAMIDE], the inhibition result in series [1], in series [2], in series [3], in series [4], in series [5] and in series [6] was “inactive” in each case. Besides, in the series on Saccharomyces cerevisiae, the Activity entry is “Non-toxic”. Also, in the series on Arabidopsis thaliana, the outcome was inactive.
For `CCS(=O)(=O)Oc1ccc2c(c1)C(C)(C)CO2` [BENFURESATE], the inhibition result in series [1], in series [2], in series [3], in series [4], in series [5] and in series [6] was “inactive” throughout. The Activity result with Saccharomyces cerevisiae is listed as “Non-toxic”. In addition, the outcome in the series with Arabidopsis thaliana was Active.
For the compound `CC(C)N(C(=O)COc1nnc(C(F)(F)F)s1)c1ccc(F)cc1` [FLUFENACET], the inhibition entry in series [1], in series [2], in series [3], in series [4], in series [5] and in series [6] was “Active” throughout. In the series on Saccharomyces cerevisiae, the Activity result is listed as “Non-toxic”. Also, the result in the series on Arabidopsis thaliana was Active.
As for `CN(C)C(=O)C(c1ccccc1)c1ccccc1` [DIPHENAMIDE], the inhibition entry in series [1], in series [2], in series [3], in series [4], in series [5] and in series [6] was “inactive” throughout. In addition, the Activity entry with Saccharomyces cerevisiae was “Non-toxic”. Further, the outcome in the series with Arabidopsis thaliana was inactive.
Regarding `CCN(C(=O)n1nnn(-c2ccccc2Cl)c1=O)C1CCCCC1` [FENTRAZAMIDE], the inhibition result in series [1], in series [4] and in series [5] was “Active” in each case. Also, the inhibition result in series [2], in series [3] and in series [6] was “inactive” each time. Moreover, the Activity result in the series with Saccharomyces cerevisiae is recorded as “Non-toxic”. Besides, in the series on Arabidopsis thaliana, the result was Active.
Regarding `CCN(CC)C(=O)n1cnc(S(=O)(=O)c2c(C)cc(C)cc2C)n1` [CAFENSTROLE], the inhibition result in series [1], in series [2], in series [3], in series [4], in series [5] and in series [6] was “Active” throughout. In addition, in the series with Saccharomyces cerevisiae, the Activity entry was “Non-toxic”. Further, the result in the series with Arabidopsis thaliana was Active.
As to `CC(C)N(C(=O)SCC(Cl)=C(Cl)Cl)C(C)C` [TRIALLATE], the inhibition result in series [1], in series [2], in series [3], in series [4] and in series [5] was “inactive” throughout. In addition, the Activity entry in the series with Saccharomyces cerevisiae is “Non-toxic”. The outcome in the series with Arabidopsis thaliana was inactive. The inhibition entry in series [6] was “Active”.
For the compound `CCOC1Oc2ccc(OS(C)(=O)=O)cc2C1(C)C` (configuration not stated) [ETHOFUMESATE], the inhibition entry in series [1], in series [2], in series [3], in series [4], in series [5] and in series [6] was “inactive” in each case. Further, the Activity entry in the series with Saccharomyces cerevisiae is recorded as “Non-toxic”. In addition, the result with Arabidopsis thaliana was Active.

Values taken from ChEMBL document CHEMBL3045755, “Specific and differential inhibition of very-long-chain fatty acid elongases from Arabidopsis thaliana by different herbicides” (Proc Natl Acad Sci U S A, 2004).
